The list is not random: actives were taken first. Their share in the collection is about 4.1%.
HCV NS3 hel inh – blocks Hepatitis C virus NS3 helicase unwinding. NS3 helicase DNA unwinding, Cy5 molecular beacon fluorescence. inhibition, % at 10.9 µM. hit rate 0.56% among 290,000. AID 1800;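 active = inhibition above the mean of all tested compounds plus 3 SD, set per campaign, cut at about 35% in these data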
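test system = hepatitis C virus NS3 helicase domain fragment enzyme | reagent = annealed dual-labelled DNA beacon duplex, ATP-started | times = 1 h at 25 °C | detection = Cy5 fluorescence, 0 and 60 min reads | read-out basis = percent inhibition from t60/t0 fluorescence ratio | control set = DMSO and thioflavine S | replication = one well per compound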
T cruzi inh – T. cruzi replication inhibition. AID 1885. hit rate 1.4% among 300,000. inhibition, % (concentration not given with the values). T. cruzi beta-gal in NIH3T3, luminescence, 90 h;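 active = mean inhibition across valid replicates above about 55%, limit read from the data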;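 also: signal also drops with host cell toxicity which is not excluded here; higher percent means less beta-gal luminescence so fewer parasites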
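Read-out: Parasite load inhibition, % | Test system: Mouse NIH/3T3 fibroblasts infected with β-gal-expressing T. cruzi Tulahuen C4 | Amount: 5,000 cells/well | Medium: DMEM, 2% fetal bovine serum | Signal: GalScreen β-gal luminescence, detergent lysis, 60 min | Timing: 3 h attach, ≥90 h co-culture | Also added: Tulahuen C4 trypomastigotes, 5000/well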
FID counter – counter-screen for HCV NS3 helicase inhibitors: DNA intercalator displacement; DNA fluorescent intercalator displacement, fluorescence; inhibition, % at 7.9 µM; hit rate 0.17% among 290,000; in the data active = inhibition above about 37%;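 also: higher means more ethidium bromide displaced from hairpin DNA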
MEKK2wt PB1 HTS – raises or lowers MEK5 binding to wildtype human MEKK2 PB1 domain; hit rate 1.1% among 290,000; bead flow cytometry, Alexa488-MEK5 binding to MEKK2 WT; actives lie on both sides; Q9Y2U5; binding response (% of control), % at 10 µM; in the data active = binding response below about 67% or above about 130%
MEKK2mut PB1 HTS – signal of MEK5 binding to mutant human MEKK2 PB1 domain; bead flow cytometry, Alexa488-MEK5 binding to MEKK2 mutant; percent response, % at 10 µM; hit rate 0.35% among 290,000; AID 1530; in the data active = percent response above about 24%, passing the limit was not always enough
MEKK3 PB1 HTS – modulators (inhibitors or enhancers) of MEK5 binding to human MEKK3 PB1 domain | Q99759 | bead-based flow cytometry, Alexa488-MEK5 binding to MEKK3; actives lie on both sides; 0 = blocked by unlabeled MEK5, 100 = vehicle | binding response (% of control), % at 10 µM | hit rate 1.4% among 290,000 | AID 1529;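 active = binding response more than 3 SD above or below the average of its plate-row segment, actives on both sides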;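 also: Alexa488 bead fluorescence after subtracting the streptavidin-only scavenger bead signal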
Target sequence (Q99759 whole entry, looked up, the tested form may be a part): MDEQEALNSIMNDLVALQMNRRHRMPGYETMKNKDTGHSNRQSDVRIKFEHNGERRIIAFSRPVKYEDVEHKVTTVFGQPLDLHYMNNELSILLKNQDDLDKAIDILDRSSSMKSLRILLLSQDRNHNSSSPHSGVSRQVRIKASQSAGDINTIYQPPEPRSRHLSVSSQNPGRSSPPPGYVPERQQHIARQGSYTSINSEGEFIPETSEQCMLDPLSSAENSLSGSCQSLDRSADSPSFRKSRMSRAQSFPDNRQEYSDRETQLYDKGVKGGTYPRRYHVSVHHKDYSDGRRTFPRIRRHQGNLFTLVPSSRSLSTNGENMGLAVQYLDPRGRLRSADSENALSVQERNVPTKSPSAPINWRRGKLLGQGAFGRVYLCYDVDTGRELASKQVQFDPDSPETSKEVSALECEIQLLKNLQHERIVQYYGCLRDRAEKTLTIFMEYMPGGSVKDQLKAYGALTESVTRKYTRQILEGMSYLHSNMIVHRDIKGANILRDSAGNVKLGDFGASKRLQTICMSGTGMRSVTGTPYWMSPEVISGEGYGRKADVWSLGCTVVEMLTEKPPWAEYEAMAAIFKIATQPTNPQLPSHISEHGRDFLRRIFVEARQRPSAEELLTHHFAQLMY
Large screens that a line does not name were inactive; [ ] = another dose, or the depositor's remark.

CC1=Nc2ccccc2/C1=C/c1sc(=N)n(-c2nccs2)c1O	T cruzi inh 62.6
CCn1ncc(Br)c1C(=O)Nc1cc([N+](=O)[O-])ccc1C	none
Cc1nn(C)cc1CN1CCCC(C(=O)c2ccc(-c3ccccc3)cc2)C1 (configuration not stated)	T cruzi inh 62.1
O=C(Nc1cc(Oc2ccccc2)cc([N+](=O)[O-])c1)C12CC3CC(C1)CC(n1cnc(Cl)n1)(C3)C2	T cruzi inh 62
CCCC(=O)C1=C(O)C(C(=O)OC)C(C)(C)CC1=NCc1ccccc1 (configuration not stated)	none
Cc1nn(S(=O)(=O)c2ccc(F)cc2)c(C)c1S(=O)(=O)N1CCCCC1	none
O=C(Oc1c(Cl)cc(Cl)c2cccnc12)c1ccco1	T cruzi inh 68.1
CC1(C)C2CCC1(CS(=O)(=O)Nc1ccc(S(=O)(=O)N3CCCCC3)cc1)C(=O)C2 (configuration not stated)	none
Cc1ccc(CNc2nc(N)c([N+](=O)[O-])c(NCc3ccccc3)n2)cc1	none
CC(C)c1ccc(NC(=O)NC2CCN(CC(=O)Nc3cccc4ccccc34)CC2)cc1	T cruzi inh 55.6 (no result: MEKK2wt PB1 HTS, MEKK2mut PB1 HTS, MEKK3 PB1 HTS)
COc1ccc(NC(=O)C2C3C=CC4(O3)C2C(=O)N(CCN2CCCCC2C)C4C(=O)NC2CCCCC2)cc1 (configuration not stated)	none
Cc1ccccc1N1C(=O)c2ccccc2C1O (configuration not stated)	none
CN(C)C(=O)C1Cc2ccccc2CN1S(=O)(=O)c1ccc(F)cc1 (configuration not stated)	none
C(=N\Nc1nc(-c2ccccc2)cs1)/c1ccncc1	none
COc1ccc(-c2cc(C(=O)Nc3cccc(S(=O)(=O)NCc4ccco4)c3)c3ccccc3n2)cc1OC	T cruzi inh 60
O=[N+]([O-])c1nn(-c2ccc3c(c2)OCCO3)n(O)c1=Nc1ccc(Cl)cc1	T cruzi inh 55.1
O=C(CNc1cccc2ccccc12)N/N=C/c1ccc[nH]1	none
Cc1c(-c2cc(Br)ccc2O)nc2cc3c(cc2c1C)OCO3	none
O=C(c1ccc(-c2ccccc2)cc1)C1CCCN(Cc2ccncc2)C1 (configuration not stated)	T cruzi inh 54.8
CCCCc1sc(-c2c(C#N)c(N)nc3c2CCCCC3)cc1[N+](=O)[O-]	T cruzi inh 55.0
COc1ccccc1-c1cc2nc(C)c(CCC(=O)NCc3ccc(F)cc3)c(C)n2n1	T cruzi inh 61.3
COc1cccc(C2CCCCN(C)C2=O)c1 (configuration not stated)	none
O=C(OC(C(=O)NCc1ccco1)c1ccc(Cl)cc1)c1cccs1 (configuration not stated)	none
COc1ccc(OC)c(NC(=O)CN2CCc3ccccc3C2)c1	none
C=CCc1cccc(/C=N/NC(=O)CNc2ccccc2OC)c1O	T cruzi inh 65
CC(C)Oc1ccc(C(=O)NCCCNC(=O)c2ccccn2)cc1	none
O=C(NCCc1ccccc1)c1ccco1	none
O=C(NCc1ccccc1)c1ccc(C(=O)N(C2CCCCC2)C2CCCCC2)cc1	T cruzi inh 61
CC(C)CN(C(=O)COC(=O)c1ccc([N+](=O)[O-])s1)c1c(N)n(Cc2ccccc2)c(=O)[nH]c1=O	T cruzi inh 63.4 (no result: HCV NS3 hel inh, FID counter, MEKK2wt PB1 HTS, MEKK2mut PB1 HTS, MEKK3 PB1 HTS)
COc1ccc(CCNCC(O)COc2ccc(OC)cc2C(C)(C)C)cc1 (configuration not stated)	FID counter 43
COc1ccc(-c2ncc(CN3CCN(CCC(C)C)C(CCO)C3)cn2)cc1 (configuration not stated)	T cruzi inh 61.3
C#CCOCCOCCOCCNc1nc(N2CCN(C(=O)CCCCCCCCCCNC(=O)[C@H](CCCCN)n3cc(C[C@@H](C)CC)nn3)CC2)nc(N2CCN(C(=O)CCCCCCCCCCNC(=O)[C@H](CCCCN)n3cc(C[C@@H](C)CC)nn3)CC2)n1	T cruzi inh 54.6 (no result: HCV NS3 hel inh, FID counter, MEKK2wt PB1 HTS, MEKK2mut PB1 HTS, MEKK3 PB1 HTS)
O=C(CN1CCCCCCC1)N/N=C/c1ccc([N+](=O)[O-])o1	T cruzi inh 58
Cc1ccc(C(C(=O)NC2CCCC2)N(Cc2ccccc2)C(=O)c2csnn2)o1 (configuration not stated)	none
O=C(C[n+]1ccccc1)Nc1ccccc1	none (no result: HCV NS3 hel inh, FID counter, MEKK2wt PB1 HTS, MEKK2mut PB1 HTS, MEKK3 PB1 HTS)
CN(CCc1ccccn1)C1CCCN(S(=O)(=O)c2ccc(F)c(Cl)c2)C1 (configuration not stated)	T cruzi inh 72.5
CCN(/C=N/c1sc2c(c1C#N)CCCCC2)CC	none (no result: T cruzi inh)
C/C(=N\NC(=S)Nc1ccccc1C)c1cc2ccccc2o1	T cruzi inh 59
O=C(Nc1cccc(S(=O)(=O)NC2=NCCC2)c1)c1cc(-c2ccco2)nc2ccccc12	HCV NS3 hel inh 45
Cc1cc(C)n(-c2nc3ccccc3c(=O)n2OCC#N)n1	T cruzi inh 59
CCn1c(-c2cc(-c3cc(OC)ccc3OC)nc3ccccc23)n[nH]c1=S	none
COc1c(Cl)cc(Cl)cc1C(=O)Nc1ccc(NC(=O)c2cccs2)cc1	T cruzi inh 58
CCc1ccc(CNC(=O)c2ccc(OC3CCN(C(C)=O)CC3)c(OC)c2)nc1	none
CC(C)CC1NC(=O)N(CC(=O)Nc2ccccc2-c2ccccc2)C1=O (configuration not stated)	none
CC(CN1CCN(C)CC1)OC(=O)c1ccc(Cl)cc1 (configuration not stated)	T cruzi inh 59
N=c1c2c(-c3ccccc3)c(-c3ccccc3)n(Cc3ccco3)c2ncn1CCN1CCOCC1	T cruzi inh 67.1
COc1ccc(CN2CCC(CO)(Cc3cccc(C(F)(F)F)c3)CC2)cc1Cn1cccn1	none
Cc1ccc(-c2nc3ccccc3c(=O)n2NC(=S)N(C)C)cc1	none
CCOC(=O)C(=O)N/N=C/c1ccc(F)cc1	none
CCCCn1c(-c2ccco2)nc2oc3ccccc3c(=O)c2c1=O	none
C=C(C)CC(NCCc1ccccc1)c1ccco1 (configuration not stated)	MEKK2wt PB1 HTS 164
CN(C)S(=O)(=O)c1ccc(C(=O)Nc2ccn(C)n2)cc1	none
